# Laboratory results published in ChEMBL document CHEMBL3085754, “Clicking 3'-azidothymidine into novel potent inhibitors of human immunodeficiency virus” (J Med Chem, 2013).
# Calls of active or inactive are those of the source. No cut-off for these calls is given here.
# Assays:
# [1] = tested on: Human immunodeficiency virus 1; assay: Antiviral activity against Human immunodeficiency virus 1 3B infected in human CEM-SS cells assessed as inhibition of virus-induced cytopathic effect at 10 uM after 6 days by MTS assay relative to control; assay type: functional; details: 144 h
# [2] = tested on: Human immunodeficiency virus 1; assay: Antiviral activity against AZT-resistant Human immunodeficiency virus 1 expressing D67N/K70R/T215F/K219Q reverse transcriptase mutation; assay type: functional, organism-based
# [3] = tested on: CEM-SS; assay: Cytotoxicity against human CEM-SS cells assessed as cell viability at 10 uM after 6 days by MTS assay relative to control; assay type: cell-based; details: 144 h
# [4] = tested on: Human immunodeficiency virus 1; assay: Antiviral activity against NNRTI-resistant Human immunodeficiency virus 1; assay type: functional, organism-based
# [5] = tested on: Human immunodeficiency virus 1; assay: Ratio of EC50 for NNRTI-resistant Human immunodeficiency virus 1 to EC50 for wild type Human immunodeficiency virus 1 expressing p24; assay type: functional
# [6] = tested on: Human immunodeficiency virus 1; assay: Ratio of EC50 for AZT-resistant Human immunodeficiency virus 1 to EC50 for wild type Human immunodeficiency virus 1 expressing p24; assay type: functional
# [7] = tested on: Human immunodeficiency virus 1; assay: Antiviral activity against Human immunodeficiency virus 1 3B infected in human CEM-SS cells assessed as inhibition of virus-induced cytopathic effect after 6 days by MTS assay; assay type: functional, organism-based; details: 144 h
# [8] = Therapeutic index, ratio of CC50 for human CEM-SS cells to EC50 for Human immunodeficiency virus 1 3B; assay type: cell-based; details: read-out: Ratio CC50/EC50
# [9] = tested on: CEM-SS; assay: (§1) Cytotoxicity against human CEM-SS cells assessed as cell viability after 6 days by MTS assay; assay type: cell-based; details: cem-ss, 144 h
# [10] = tested on: Human immunodeficiency virus 1; assay: Antiviral activity against wild type Human immunodeficiency virus 1 expressing p24 infected in human HeLa P4/R5 cells preincubated for 16 hrs prior to virus infection measured after 48 hrs by beta-galactosidase-based single replication cycle assay; assay type: functional, organism-based; details: for EC50: Human immunodeficiency virus 1, P4/R5
# Outline: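 P4R5 indicator cells express CD4, CXCR4, CCR5 and an HIV LTR-driven β-galactosidase reporter, and were kept in DMEM/10% FBS with puromycin. Cells were seeded at 5×10^3 per well and exposed to varying drug concentrations for 16 h. They were then inoculated with 25 ng HIV-1 p24 per well. Infection was quantified 48 h post-infection by fluorescence-based β-galactosidase detection.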
# [11] = biological target: Human immunodeficiency virus type 1 reverse transcriptase (Human immunodeficiency virus 1) (UniProt Q72547); assay: Binding affinity to HIV1 reverse transcriptase assessed as compound incorporation into DNA by primer extension assay
# [12] = biological target: Human immunodeficiency virus type 1 reverse transcriptase (Human immunodeficiency virus 1, UniProt Q72547); assay: Inhibition of HIV1 reverse transcriptase-mediated [H3]TTP incorporation into poly(rA)-oligo(dT)16 DNA preincubated for 5 mins prior to primer/template and substrate addition by liquid scintillation spectrometric analysis
# Outline: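 10 nM wt HIV-1 RT preincubated 5 min with inhibitor in DMSO (1% final), then 40 nM poly(rA)-oligo(dT)16 and 10 μM [3H]TTP added. Buffer 50 mM Tris-HCl pH 8.0, 60 mM KCl, 10 mM MgCl2; 20 min at 37°C. Quenched with cold 10% TCA/20 mM pyrophosphate, glass-fibre filtered, washed with TCA and ethanol, incorporation counted by liquid scintillation.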
# [13] = biological target: Human immunodeficiency virus type 1 reverse transcriptase (Human immunodeficiency virus 1) (UniProt Q72547); assay: Binding affinity to HIV1 reverse transcriptase assessed as compound-terminated template/primer translocation from N-site to P-site of enzyme preincubated for 20 mins prior to TTP addition measured after 10 mins by gel electrophoretic analysis
# Outline: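 50 nM 32P-labelled primer/RNA template with 300 nM RT in 120 mM Na cacodylate pH 7.0, 20 mM NaCl, 6 mM MgCl2 and 100 μM AZT-TP or triphosphate analogue, 20 min at 37°C, for chain-terminator incorporation. Varying TTP then added for 10 min, followed by 500 μM Fe(NH4)2SO4 cleavage. Products resolved by denaturing gel electrophoresis.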
# [14] = biological target: Human immunodeficiency virus type 1 reverse transcriptase (Human immunodeficiency virus 1) (UniProt Q72547); assay: Induction of AZT-resistant HIV1 reverse transcriptase assessed as rate of ATP-mediated excision of chain-terminating nucleotides by phosphorimaging analysis
# Outline: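 5'-32P-labelled DNA primer annealed 1:1.5 to 40-nt RNA template, then chain-terminated with AZT-TP or the triphosphate analogue. AZT-resistant RT and terminated template/primer (2:1) in 50 mM Tris-HCl pH 8.0, 50 mM KCl. Started with 6 mM MgCl2 and 3 mM pyrophosphatase-pretreated ATP, 37°C. Stopped at timed points with formamide/EDTA dye and resolved by denaturing gel.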
# [15] = as §1; assay type: cell-based; details: CEM-SS cells
structure (smiles),measurement,setting,value
Cc1cn([C@H]2C[C@H](n3nncc3-c3cccc4ccccc34)[C@@H](CO)O2)c(=O)[nH]c1=O,inhibition at 10 µM,[1],83%
same,EC50,[2],9.1 µM
same,Activity,[3],100%
same,EC50,[4],0.6 µM
same,Ratio EC50,[5],0.6
same,Ratio EC50,[6],9
same,EC50,[7],0.067 µM
same,selectivity ratio,[8],910
same,CC50,[9],61 µM
same,Activity,[10],Dose-dependent effect
same,EC50,[10],1 µM
Cc1cn([C@H]2C[C@H](O)[C@@H](COP(=O)(O)OP(=O)(O)OP(=O)(O)O)O2)c(=O)[nH]c1=O,Activity,[11],Active
Cc1cn([C@H]2C[C@H](n3nncc3-c3cc4ccccc4c4ccccc34)[C@@H](COP(=O)(O)OP(=O)(O)OP(=O)(O)O)O2)c(=O)[nH]c1=O,IC50,[12],11.8 µM
Cc1cn([C@H]2C[C@H](n3nncc3COc3ccc4ccccc4c3)[C@@H](CO)O2)c(=O)[nH]c1=O,inhibition at 10 µM,[1],88%
same,Activity,[3],95%
same,EC50,[4],2.4 µM
same,Ratio EC50,[5],<0.5
same,EC50,[7],1.9 µM
same,selectivity ratio,[8],37
same,CC50,[9],70 µM
same,EC50,[10],> 5 µM
Cc1cn([C@H]2C[C@H](n3nncc3-c3cccc4ccccc34)[C@@H](COP(=O)(O)OP(=O)(O)OP(=O)(O)O)O2)c(=O)[nH]c1=O,IC50,[12],3.7 µM
same,Activity,[13],Active
same,Activity,[14],0.0126 min⁻¹
Cc1cn([C@H]2C[C@H](N=[N+]=[N-])[C@@H](COP(=O)(O)OP(=O)(O)OP(=O)(O)O)O2)c(=O)[nH]c1=O,Activity,[11],Active
Cc1cn([C@H]2C[C@H](N=[N+]=[N-])[C@@H](CO)O2)c(=O)[nH]c1=O [ZIDOVUDINE],EC50,[2],7.9 µM
same,Activity,[13],Active
same,EC50,[4],0.12 µM
same,Activity,[14],0.024 min⁻¹
same,EC50,[7],0.0053 µM
same,CC50 at 144 h,[15],> 1 µM
same,EC50,[10],0.14 µM
